Measurements from different studies.
Each line is one published result; the experiments were not run side by side.
Target: Mitogen-activated protein kinase 11 (MAPK11, Homo sapiens, UniProt Q15759)

CCCCC(=O)Nc1ccc(-c2ccc3ncn(CCC)c(=O)c3c2)cn1  remaining binding (binding; competition with immobilised ligand; 0.5 µM): 87%
C=CC(=O)N1CCC[C@@H](n2nc(-c3ccc(Oc4ccccc4)cc3)c3c(N)ncnc32)C1  inhibition (enzyme activity; inhibitor; 1 µM): 2%
Cc1ccc(NC(=O)c2ccnc(C(F)(F)F)c2)cc1-c1cc(OCCO)nc(N2CCOCC2)c1  remaining binding (binding; competition with immobilised ligand; 1 µM): 34%
C#Cc1cnc(Nc2ccnc(CO)c2)nc1Nc1ccccc1S(C)(=O)=NC#N (stereo not shown)  remaining signal (cell-free assay; 1 µM): 82%
CN1CCN(C(=O)c2ccc(NC(=O)Nc3ccc(N(C)c4ccnc(Nc5ccc(CS(C)(=O)=O)cc5)n4)cc3)cc2)CC1  remaining binding (binding; competition with immobilised ligand; 1 µM): 100%
C#Cc1cc(-c2cc(Nc3nc(N[C@@H](C)c4ccc(F)cn4)ncc3Cl)n[nH]2)ccc1C=O  inhibition (enzyme activity; inhibitor; 0.2 µM): 21.9%
CC#CC(=O)N1CCC[C@H]1c1nc(-c2ccc(C(=O)Nc3ccccn3)cc2)c2c(N)nccn12  inhibition (enzyme activity; inhibitor; 1 µM): 0%
Cc1cc(O)c(-c2ccc([C@@H](C)CN(C)C)cc2)c2c1[nH]c(=O)c1sccc12  inhibition (enzyme activity; inhibitor; 0.1 µM): 5.56%
N#Cc1ccc(NC(=O)Nc2ccccc2)cc1  remaining binding (cell-free assay; competition with immobilised ligand; 25 µM): 100%
CC(C)S(=O)(=O)c1ccc2nccc(Nc3ccc4sc(C5CCCC5)nc4c3)c2c1  activity vs control (enzyme activity; inhibitor; 1 µM): 108%
